Reference: ChEMBL document CHEMBL4706708, “Improving the solubility of anti-proliferative thieno[2,3-b]quinoline-2-carboxamides” (Bioorg Med Chem, 2021)
Values after ≈ are worked out from the molar mass of the structure shown.

Key:
HCT-116 [1] = assay: Antiproliferative activity against human HCT-116 cells assessed as cell growth at 1 uM measured after 3 days by [3H]-thymidine incorporation assay relative to control; format: functional; conditions: HCT-116, 72 h, time 3 day, read-out: Activity
Procedure, shortened: (§1)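 HCT116 and MDA-MB-231 cells from ATCC, seeded at 3000 cells/well, exposed to inhibitor for three days; 0.04 µCi 3H-thymidine added per well 5 h before harvest onto glass fibre filters, incorporation counted by scintillation and expressed relative to untreated controls. Triplicate wells, at least two independent experiments. Single-point screen at 1 µM; IC50 determined from varying concentrations.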

MDA-MB-231 [2] = assay: Antiproliferative activity against human MDA-MB-231 cells assessed as cell growth at 1 uM measured after 3 days by [3H]-thymidine incorporation assay relative to control; format: functional; conditions: MDA-MB-231, 72 h, time 3 day, read-out: Activity; procedure, shortened: as §1
[3] = Thermodynamic solubility of compound in water measured after 15 mins RP-HPLC analysis; format: physicochemical; conditions: read-out: Therm_solubility
HCT-116 [4] = assay: Antiproliferative activity against human HCT-116 cells assessed as cell growth inhibition measured after 3 days by [3H]-thymidine incorporation assay; format: functional, cell-based; procedure, shortened: as §1
MDA-MB-231 [5] = assay: Antiproliferative activity against human MDA-MB-231 cells assessed as cell growth inhibition measured after 3 days by [3H]-thymidine incorporation assay; format: functional, cell-based; procedure, shortened: as §1
[6] = Stability in water measured after 15 mins RP-HPLC analysis; format: physicochemical; conditions: buffer, 0.25 h

Row | SMILES | growth at 1 µM (HCT-116 [1]) | growth at 1 µM (MDA-MB-231 [2]) | solubility thermodynamic at 0.25 h [3] | IC50 (HCT-116 [4]) | IC50 (MDA-MB-231 [5]) | Stabilty [6]
1 | Nc1c(C(=O)Nc2cccc(Cl)c2)sc2nc3c(cc12)CN(Cc1ccccc1)CC3 | 89.9% | 80.5% | 0.213 µg/mL (≈ 0.474 µM) | – | – | –
2 | Cc1ccccc1NC(=O)c1sc2nc3c(cc2c1N)CN(Cc1ccccc1)CC3 | 96.4% | 109% | 0.26 µg/mL (≈ 0.607 µM) | – | – | –
3 | COc1ccc(NC(=O)c2sc3nc4c(cc3c2N)CN(Cc2ccccc2)CC4)cc1 | 87.4% | 94.1% | 0.197 µg/mL (≈ 0.443 µM) | – | – | –
4 | CC(=O)c1cc2c(N)c(C(=O)Nc3ccccc3Cl)sc2nc1C | 87.3% | 99.6% | 0.13 µg/mL (≈ 0.361 µM) | – | – | –
5 | Cc1c(Cl)cccc1NC(=O)c1sc2nc3c(cc2c1N)CN(Cc1ccccc1)CC3 | 2.3% | 4% | 0.77 µg/mL (≈ 1.66 µM) | 193 nM | 150 nM | –
6 | CC(=O)c1cc2c(N)c(C(=O)Nc3cccc(C(F)(F)F)c3C)sc2nc1C | 106% | 67.7% | 1.17 µg/mL (≈ 2.87 µM) | – | – | –
7 | COc1cccc(NC(=O)c2sc3nc4c(cc3c2N)CN(Cc2ccccc2)CC4)c1 | 85.2% | 90.7% | 0.3 µg/mL (≈ 0.675 µM) | – | – | –
8 | CC(=O)c1cc2c(N)c(C(=O)Nc3cccc4c3OCCO4)sc2nc1C | 72.5% | 104% | 0.26 µg/mL (≈ 0.678 µM) | – | – | Unstable
9 | Cc1nc2sc(C(=O)Nc3cccc4ccccc34)c(N)c2cc1C(C)O (configuration not stated) | 1.7% | 9.9% | 2.21 µg/mL (≈ 5.85 µM) | 171 nM | 81 nM | –
10 | Nc1c(C(=O)Nc2ccccc2)sc2nc3c(cc12)CN(C(=O)OCc1ccccc1)CC3 | 3.1% | 17.5% | 1.93 µg/mL (≈ 4.21 µM) | – | – | –
11 | Nc1c(C(=O)Nc2ccccc2)sc2nc3c(cc12)CNCC3 | 100% | 89.7% | 40.5 µg/mL (≈ 125 µM) | – | – | –
12 | Cc1c(F)cccc1NC(=O)c1sc2nc3c(cc2c1N)CN(Cc1ccccc1)CC3 | 98.1% | 97.3% | 0.84 µg/mL (≈ 1.88 µM) | – | – | –
13 | COc1cccc(NC(=O)c2sc3nc(C)c(C(C)=O)cc3c2N)c1 | 96.5% | 96% | 1.1 µg/mL (≈ 3.09 µM) | – | – | –
14 | COc1ccc(NC(=O)c2sc3nc(C)c(C(C)=O)cc3c2N)cc1 | 82.9% | 84.6% | 0.13 µg/mL (≈ 0.366 µM) | – | – | –
15 | CC(=O)c1cc2c(N)c(C(=O)Nc3cccc(C)c3C)sc2nc1C | 2.1% | 8.9% | 0.68 µg/mL (≈ 1.92 µM) | 422 nM | 506 nM | –
16 | Cc1ccccc1NC(=O)c1sc2nc3c(cc2c1N)COCC3 | 101% | 103% | 7.52 µg/mL (≈ 22.2 µM) | – | – | –
17 | CN1CCc2nc3sc(C(=O)Nc4cccc5ccccc45)c(N)c3cc2C1 | 93.5% | 89% | 2.17 µg/mL (≈ 5.59 µM) | – | – | –
18 | Nc1c(C(=O)Nc2ccccc2)sc2nc3c(cc12)COCC3 | 91.5% | 98.9% | 1.03 µg/mL (≈ 3.17 µM) | – | – | –
19 | Nc1c(C(=O)Nc2cccc3ccccc23)sc2nc3c(cc12)CN(Cc1ccccc1)CC3 | 4.7% | 19.3% | 3.97 µg/mL (≈ 8.55 µM) | 640 nM | 644 nM | –
20 | CC(=O)c1cc2c(N)c(C(=O)Nc3cccc(F)c3C)sc2nc1C | 103% | 114% | 0.35 µg/mL (≈ 0.979 µM) | – | – | –
21 | Cc1c(Cl)cccc1NC(=O)c1sc2nc3c(cc2c1N)CN(C)CC3 | 101% | 95.3% | 0.44 µg/mL (≈ 1.14 µM) | – | – | Unstable

Row | SMILES | growth at 1 µM (HCT-116 [1]) | growth at 1 µM (MDA-MB-231 [2]) | solubility thermodynamic at 0.25 h [3] | IC50 (HCT-116 [4]) | IC50 (MDA-MB-231 [5]) | Stabilty [6]
22 | CC(=O)c1cc2c(N)c(C(=O)Nc3ccccc3C)sc2nc1C | 110% | 97.1% | 1.49 µg/mL (≈ 4.39 µM) | – | – | –
23 | CC(=O)c1cc2c(N)c(C(=O)Nc3ccnc4ccccc34)sc2nc1C | 102% | 91.6% | 0.26 µg/mL (≈ 0.691 µM) | – | – | Unstable
24 | COc1cccc(NC(=O)c2sc3nc(C)c(C(C)=O)cc3c2N)c1C | 96.8% | 99.7% | 1.52 µg/mL (≈ 4.11 µM) | – | – | –
25 | COc1ccc(NC(=O)c2sc3nc(C)c(C(C)O)cc3c2N)cc1 (configuration not stated) | 97.5% | 114% | 1.79 µg/mL (≈ 5.01 µM) | – | – | –
26 | CC(=O)c1cc2c(N)c(C(=O)Nc3cccc4ccccc34)sc2nc1C | 7.8% | 13.6% | 1.08 µg/mL (≈ 2.88 µM) | 591 nM | 633 nM | –
27 | CC(=O)c1cc2c(N)c(C(=O)Nc3cccc(Br)c3C)sc2nc1C | 4% | 11% | 1.15 µg/mL (≈ 2.75 µM) | 183 nM | 219 nM | –
28 | Cc1c(Br)cccc1NC(=O)c1sc2nc3c(cc2c1N)CN(Cc1ccccc1)CC3 | 1% | 3.5% | 0.61 µg/mL (≈ 1.2 µM) | 151 nM | 122 nM | –
29 | CC(=O)c1cc2c(N)c(C(=O)Nc3cccc(Cl)c3C)sc2nc1C | 10% | 13.7% | 1.63 µg/mL (≈ 4.36 µM) | 573 nM | 636 nM | –
30 | Nc1c(C(=O)Nc2ccccc2Cl)sc2nc3c(cc12)CN(Cc1ccccc1)CC3 | 99.4% | 99.8% | 1.06 µg/mL (≈ 2.36 µM) | – | – | –
31 | CC(=O)c1cc2c(N)c(C(=O)Nc3cccc(Cl)c3)sc2nc1C | 101% | 102% | 1.52 µg/mL (≈ 4.22 µM) | – | – | –
32 | Cc1c(NC(=O)c2sc3nc4c(cc3c2N)CN(Cc2ccccc2)CC4)cccc1C(F)(F)F | 69.7% | 61.5% | 1.31 µg/mL (≈ 2.64 µM) | > 1000 nM | > 1000 nM | –
33 | COc1ccc(NC(=O)c2sc3nc4c(cc3c2N)CN(C)CC4)cc1 | 98.9% | 90.3% | 2.17 µg/mL (≈ 5.89 µM) | – | – | –
34 | COc1ccc(NC(=O)c2sc3nc4c(cc3c2N)COCC4)cc1 | 80.1% | 83.9% | 3.19 µg/mL (≈ 8.98 µM) | – | – | –
35 | Cc1c(Cl)cccc1NC(=O)c1sc2nc3c(cc2c1N)COCC3 | 78.1% | 50.9% | 1.15 µg/mL (≈ 3.08 µM) | – | – | Unstable
36 | CC(=O)c1cc2c(N)c(C(=O)Nc3ccccc3)sc2nc1C | 109% | 120% | 3 µg/mL (≈ 9.22 µM) | – | – | –
37 | Cc1ccccc1NC(=O)c1sc2nc(C)c(C(C)O)cc2c1N (configuration not stated) | 99.9% | 97.9% | 29.5 µg/mL (≈ 86.5 µM) | – | – | –
38 | Cc1cccc(NC(=O)c2sc3nc4c(cc3c2N)CN(Cc2ccccc2)CC4)c1C | 1.5% | 4% | 1.72 µg/mL (≈ 3.89 µM) | 201 nM | 162 nM | –
39 | COc1cccc(NC(=O)c2sc3nc4c(cc3c2N)CN(Cc2ccccc2)CC4)c1C | 101% | 106% | 1.89 µg/mL (≈ 4.12 µM) | – | – | –
40 | Cc1nc2sc(C(=O)Nc3cccc(Cl)c3C)c(N)c2cc1C(C)O (configuration not stated) | 2.2% | 11.7% | 2.41 µg/mL (≈ 6.41 µM) | 72 nM | 76 nM | –
41 | Cc1nc2sc(C(=O)Nc3ccccc3)c(N)c2cc1C(C)O (configuration not stated) | 95.3% | 107% | 3.51 µg/mL (≈ 10.7 µM) | – | – | –
42 | Cc1ccccc1NC(=O)c1sc2nc3c(cc2c1N)CN(C)CC3 | 101% | 95.3% | 5.61 µg/mL (≈ 15.9 µM) | – | – | –
